Compounds with a hit are over-represented: about 1.8% of the library has one in this group of screens.
Apaf-1 inh: human Apaf-1 inhibition; O14727; AID 489030; 0.71% of 330,000 active; inhibition, % at 20 µM; reconstituted apoptosome caspase-3 activity, DEVD-Rh110 fluorescence; active = inhibition of at least 40% at 20 µM;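 note: plate controls were DMSO wells for no effect and DEVD-CHO caspase inhibitor wells for full effect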
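Material: reconstituted apoptosome with Apaf-1, cytochrome c, caspase-9, procaspase-3, dATP. Technique: Rh110 fluorescence intensity. Buffer or medium: pH 7.5 Hepes buffer with CHAPS, BSA, DTT. Times: 30 min plus 50 min, RT.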
PAD4 FP inh: blocks human protein arginine deiminase 4; 0.41% of 330,000 active; recombinant PAD4, RCA probe fluorescence polarization; Q9UM07; inhibition, % at 6.36 µM; AID 485272;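 active = percent inhibition above a cutoff equal to the mean of all tested compounds plus 3 SD, cut at about 15% in these data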;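 note: 0% = PAD4 with RCA probe and DMSO and 100% = probe without PAD4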
TDP2 absorb: blocks human TDP2 phosphodiesterase activity; O95551; recombinant TDP2, T5PNP hydrolysis, p-nitrophenol absorbance 415 nm; inhibition, % at 12.8 µM; 0.34% of 370,000 active;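 active = inhibition above the mean of all tested compounds plus 3 SD, set per campaign, cut at about 25% in these data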;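 note: 0% = DMSO with enzyme and 100% = buffer with substrate but no TDP2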
Target sequence (O95551 whole entry, looked up): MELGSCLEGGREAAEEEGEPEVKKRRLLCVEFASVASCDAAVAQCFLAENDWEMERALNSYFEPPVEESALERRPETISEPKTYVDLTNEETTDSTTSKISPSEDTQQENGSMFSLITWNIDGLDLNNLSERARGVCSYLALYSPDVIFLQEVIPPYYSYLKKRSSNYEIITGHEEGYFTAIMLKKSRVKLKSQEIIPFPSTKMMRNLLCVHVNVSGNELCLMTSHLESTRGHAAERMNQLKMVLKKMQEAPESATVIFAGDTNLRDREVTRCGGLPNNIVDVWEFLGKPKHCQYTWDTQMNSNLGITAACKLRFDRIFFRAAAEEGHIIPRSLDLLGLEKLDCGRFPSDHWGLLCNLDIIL
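Test system: Human TDP2 enzyme | Reagent: 5 mM T5PNP | Compound dosing: 12.8 µM single point, 1% DMSO | Incubation: Enzyme reaction with compound for 2 h at 37 °C | Technique: p-Nitrophenol epi absorbance | Read-out: % inhibition relative to enzyme-containing and enzyme-free wells | Benchmarks: High control without enzyme, low control DMSO plus TDP2 | Replicates: Singlicate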
GSTO1 counter: GSTO1 inhibition, counter-screen for RBBP9 inhibitors. P78417. recombinant GSTO1, activity-based probe fluorescence polarization. inhibition, % at 5.96 µM. 1.1% of 300,000 active. AID 1974;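 active = inhibition above the campaign mean inhibition plus 3 SD, cut at about 35% in these data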;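 note: 0% = GSTO1-1 with DMSO and 100% = wells lacking GSTO1-1 enzyme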
Target sequence (P78417 whole entry, looked up): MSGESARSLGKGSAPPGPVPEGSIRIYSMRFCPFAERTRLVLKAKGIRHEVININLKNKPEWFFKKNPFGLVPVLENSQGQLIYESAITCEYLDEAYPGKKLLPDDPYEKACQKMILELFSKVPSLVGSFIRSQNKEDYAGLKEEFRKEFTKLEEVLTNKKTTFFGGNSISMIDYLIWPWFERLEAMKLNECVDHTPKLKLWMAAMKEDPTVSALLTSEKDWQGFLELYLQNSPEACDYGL
CTSL1 counter: cathepsin L1 inhibition, PFM18AAP counter-screen; 0.49% of 300,000 active; recombinant F. hepatica cathepsin L1, Z-Leu-Arg-MCA fluorescence; inhibition, % at 5.96 µM;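 active = inhibition above the mean of all tested compounds plus 3 SD, set per screening campaign, cut at about 17% in these data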;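 note: 0% = plate median of test compound wells and 100% = 1 µM Z-Phe-Ala-diazomethylketone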
Active calls of the source: *; . = no result given.

SMILES | Apaf-1 inh | PAD4 FP inh | TDP2 absorb | GSTO1 counter | CTSL1 counter
O=C1c2ccccc2C(=O)N1CCC(c1ccc(F)cc1)c1ccco1 (stereo not given) | 12.5 | 7.3 | -15.2 | -0.1 | 18.0*
O=S1(=O)CC2c3ccccc3CCN2CN1Cc1ccc(F)cc1 (stereo not given) | . | . | 6.2 | . | .
O=S1(=O)Nc2c(ccc3cccnc23)-c2ccccc21 | 13.2 | -1.5 | . | 54.9* | -1.6
N#C/C(=C\c1ccc(O)c(Br)c1)C(=O)NCc1ccccc1 | 19.2 | -1.2 | -7.3 | -2.8 | 22.5*
CCOC(=O)C(C(=O)OCC)N(C#N)c1nc(SC)nc(N(C)C)n1 | 10.0 | -0.7 | 2.1 | -1.7 | 85.6*
N#CCCn1cc(/C=N/NC(N)=S)c(-c2ccc(-c3ccccc3)cc2)n1 | 16.9 | 0.2 | 2.7 | -13.9 | 29.2*
COc1ccc(-c2nc3ccccc3nc2-c2ccc(OC)c(OC)c2)cc1OC | 12.3 | -0.4 | 19.4 | 1.9 | 3.3
CCOC(=O)[C@@]12CN(C(=O)OC(C)(C)C)CC=C1N(Cc1ccc(OC)cc1)C(=O)[C@H]2CC(=O)NCc1cccc(C(F)(F)F)c1 | . | . | 1.5 | . | .
O=C(O)c1cc(-c2ccc(/C=C3/SC(=S)N(Cc4ccccc4)C3=O)o2)ccc1Cl | . | . | 3.4 | . | .
COc1cc2c(cc1NC(=S)Nc1cccc(C)c1)oc1ccccc12 | -4.5 | 4.4 | -3.3 | 36.3* | 1.7
O=C(NCc1ccccc1)[C@@H]1CCCN1C(=O)[C@H]1CCCN1C(=O)c1ccc(F)cc1F | . | . | 6.2 | . | .
Cc1oc2c(cc(NS(=O)(=O)c3ccc(Cl)cc3)c3ccccc32)c1C(=O)O | 7.9 | . | 11.2 | . | .
Cc1ccc(C)n1-c1cccc(C(=O)O)c1 | 17.7 | 7.2 | . | 53.2* | -6.6
Cc1ccc(S(=O)(=O)N2CCN(c3ccc([N+](=O)[O-])c4cccnc34)CC2)cc1 | 46.6* | -4.1 | 2.5 | -1.1 | -5.2
CC(C)N1CCCCC(NC(=O)c2ccccc2)C1=O (stereo not given) | . | . | -6.8 | . | .
Cc1cccc(/N=C/c2nc(-c3ccccc3Br)oc2O)n1 | 9.4 | 2.6 | 5.5 | -7.9 | 66.7*
Cn1c(=O)c(C(=O)COc2ccc(F)cc2Cl)c(N)n(Cc2ccccc2)c1=O | 22.9 | -2.0 | -3.2 | -10.8 | 31.3*
Oc1ccc(/C=N/N2CCN(C3c4ccccc4-c4ccccc43)CC2)cc1O | -15.9 | 7.9 | -11.1 | 44.3* | 2.1
O=C(NCCO)/C(=C\c1cccs1)NC(=O)c1cccs1 | -4.4 | 3.8 | 8.4 | 1.0 | 18.1*
COc1ccccc1-n1c(=O)[nH]c2c(C(N)=O)nc(CC(C)C)nc21 | 5.4 | 5.8 | -19.0 | 5.5 | 20.6*
CC(C)N1CCN(Cc2nc(-c3ccccc3)cs2)CC1CCO (stereo not given) | 5.9 | -1.9 | 9.6 | 4.8 | 20.3*
O=C(/C=C/c1ccccc1Cl)NC1CCS(=O)(=O)C1 (stereo not given) | 3.0 | -5.2 | 5.1 | -3.0 | 41.8*
Cc1ccc(S(=O)(=O)/C(=C/Cl)NC(=O)c2ccccc2)cc1 | 8.7 | 6.5 | -16.9 | 25.6 | 96.9*
CCC1CCC(C(=O)NC(C(=O)NCCN2CCOCC2)C(C)C)CC1 (stereo not given) | -1.2 | -0.5 | -4.8 | 1.3 | 29.9*
C[C@@H]1CCCN1c1cccc2c1S(=O)(=O)N1CC[C@@H](C1)O2 | . | . | -2.1 | . | .
SMILES | Apaf-1 inh | PAD4 FP inh | TDP2 absorb | GSTO1 counter | CTSL1 counter
COc1cc(/C=N/Nc2nc3ccccc3[nH]2)ccc1O | 10.1 | -0.6 | 7.0 | 2.4 | 7.2
O=C(NCCN1CCOCC1)c1ccc2c(c1)N(Cc1ccccc1F)C(=O)c1ccccc1S2(=O)=O | 9.5 | 2.1 | -13.3 | 3.6 | 18.2*
COc1ccc(OC)c(NC(=O)CCN2C(=O)c3cccc([N+](=O)[O-])c3C2=O)c1 | -0.2 | -3.5 | -11.6 | -2.6 | -1.7
COC(=O)[C@]12C[C@H](CC(=O)NCC3CCCCC3)C(=O)N(CCc3ccc(OC)c(OC)c3)C1=C[C@H](C(C)C)O[C@@H]2C1CC1 | . | . | 6.2 | . | .
CN(CCCOC(=O)c1cc2ccccc2o1)C1CN(Cc2cn(Cc3ccccc3Cl)nn2)S(=O)(=O)C1 (stereo not given) | . | . | -8.8 | . | .
O=[N+]([O-])c1ccc(N2CCN(S(=O)(=O)c3ccccc3)CC2)c2cccnc12 | 6.9 | -5.4 | 9.1 | 10.8 | -4.2
CCOC(=O)C(C(=O)OCC)N(C#N)c1nc(OC)nc(N(C)C)n1 | -2.3 | -3.0 | 11.1 | 4.1 | 76.8*
CCn1c2ccccc2c2cc(C=Nn3c(-c4ccccc4C)n[nH]c3=S)ccc21 | . | . | -3.2 | . | .
C#CCOCCOCCOCCNc1nc(N2CCN(C(=O)[C@H]([C@@H](C)CC)n3cc([C@@H](N)CC(C)C)nn3)CC2)nc(N2CCN(C(=O)[C@H](Cc3cc4ccccc4[nH]3)n3cc([C@@H](N)CC(C)C)nn3)CC2)n1 | 57.7* | . | . | . | .
CCC(C)[C@H](NC(=O)[C@H](CC(C)C)NC(=O)OC(C)(C)C)C(=O)N[C@@H](Cc1ccccc1)C(=O)OC (stereo not given in full) | . | . | -6.1 | . | .
O=C(Cc1ccc(Cl)cc1)NCCc1c[nH]c2ccccc12 | . | 2.9 | 5.6 | 8.6 | -3.8
O=C(/C=C(\Nc1cccc(OC(F)F)c1)c1ccccc1)c1ccccc1 | . | . | 2.2 | . | .
Cc1cc(-c2ccc(N=Nc3c(S(=O)(=O)O)cc4cc(S(=O)(=O)O)cc(N)c4c3O)c(C)c2)ccc1N=Nc1c(S(=O)(=O)O)cc2cc(S(=O)(=O)O)cc(N)c2c1O | 98.3* | -45.1 | . | -76.1 | 27.2*
O=C1c2ccccc2C(=O)c2c(Nc3ccc(CCO)cc3)ccc(O)c21 | 27.6 | 4.5 | 3.6 | 39.0* | 0.5
CC(C)(C)OC(=O)[C@H](CCCCN)NC(=O)c1[nH]cnc1C(=O)N[C@@H](Cc1ccccc1)C(=O)OCc1ccccc1 | 64.5* | 1.9 | . | . | .
CCn1cc(C(=O)NCc2ccc3c(c2)OCO3)c(=O)c2cc(S(=O)(=O)N(C)C)ccc21 | 4.8 | 2.1 | -0.8 | 11.3 | 18.2*
COc1ccc(S[C@]2(C(=O)N3CCCC3)CC(=O)N[C@@H]2c2ccc(OC)cc2)cc1 | . | . | -0.3 | . | .
CN(C)c1ccc(/C=N/N=C2/NC(=O)/C(=C/c3ccc([N+](=O)[O-])cc3)S2)cc1 | 4.8 | -0.1 | -5.7 | 49.3* | 3.6
CC(C)C[C@H](NC(=O)C1(c2ccccc2)CCN(C(=O)OC(C)(C)C)CC1)C(=O)N1CCC[C@H]1C(=O)O | -11.4 | -5.1 | -7.5 | -1.3 | 41.2*
Cc1ccc(N(C)C)cc1 | . | . | -5.3 | . | .
C#CCOCCOCCOCCNc1nc(N2CCN(C(=O)CCCCCCCCCCNC(=O)[C@H](CO)n3cc(CCCSC)nn3)CC2)nc(N2CCN(C(=O)CCCCCCCCCCNC(=O)[C@H](CCCCN)n3cc(C[C@@H](C)CC)nn3)CC2)n1 | 68.2* | -14.6 | . | -11.2 | 3.0
Cc1ccccc1Cn1cc(COC(=O)N(C)Cc2ccccc2)nn1 | . | . | -7.4 | . | .
CC(C)CC(NC(=O)c1cccs1)c1nnc(SCc2ccc(Cl)c(Cl)c2)n1C (stereo not given) | 18.7 | -2.7 | -0.8 | 4.9 | 2.0
COC(=O)[C@@]12CCCCC3=C1N(CCC3)C(=O)[C@H]2CC(=O)NCC12CC3CC(CC(C3)C1)C2 | . | . | -2.9 | . | .
C[C@@H]1CN(C(=O)OC(C)(C)C)CCN1c1ccc(Br)c(C#N)c1 | . | . | 1.2 | . | .
CCCN1CCN(CCCNC(=O)Cn2cc3c(n2)CCCC3)CC1 | 17.6 | -4.3 | 3.6 | 2.9 | -1.6
C[C@H](CO)N1C[C@H](C)[C@@H](CN(C)C(=O)Nc2cccc(F)c2)OCc2cn(nn2)CCCC1=O | . | . | -1.4 | . | .

From PubChem
